Measurements from article PMC4021529 (British Journal of Cancer, 2014).
“Also recorded” adds a separate entry of the source.

System: advanced solid tumours
Test: Objective tumour response
Assay type: in vivo, human
Details: for median PFS: all dose groups
Summary of the method: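 Patients with advanced solid tumours at two Taiwanese sites. Test compound given as a 2-h IV infusion on day 1 (schedule A) or days 1 and 8 (schedule B), every 3 weeks. CT or MRI at baseline and at the end of every other course, assessed by RECIST 1.0. PFS estimated by Kaplan–Meier.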

## CC[C@@H]1C(=O)N(C)c2cnc(Nc3ccc(C(=O)N[C@H]4CC[C@H](N5CCN(CC6CC6)CC5)CC4)cc3OC)nc2N1C(C)C [volasertib]
59 treated patients, both schedules
  partial responses in the study: two pre-treated patients; also recorded: Two partial responses
Bladder urothelial cancer with lymph node metastasis, 50 mg schedule B
  duration of stable disease, individual patient: > 8 months
overall, both schedules
  patients with stable disease as best overall response: 26 (44.1%) patients (%)
Schedule A
  patients with stable disease as best overall response: 14 (43.8%) patients (%)
  median PFS: 49 days
Schedule B
  patients with stable disease as best overall response: 12 (44.4%) patients (%)
  median PFS: 56 days
Ureteral urothelial carcinoma (wild-type FGFR3), 350 mg schedule A, two courses
  best response of individual patient: partial response
